Source: PubChem (The Scripps Research Institute Molecular Screening Center)
Tn7 DDE FP – inhibitors of Tn7 peptide binding to fibrin DD(E), primary screen, biochemical, fluorescence polarization, human fibrin, Tn7 probe | 0.13% of 370,000 active | inhibition, % at 8.3 µM | FP displacement of FITC-Tn7 peptide from fibrin DD(E); 0% = median of compound wells per plate;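 active = inhibition above the mean of compounds falling within the control limits plus 3 SD of them, cut at about 14% in these data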;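 also: 0% = plate median of compound wells and 100% = 10 µM Aha-Tn7 peptide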
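Also added: labelled Tn7 tracer, 0.1 µM; Assay system: human fibrin DD(E) protein; Amount: 2 µM fibrin DD(E); Schedule: 10 min compound pre-incubation, 3 h probe incubation at room temperature; Repeats: one replicate per compound; Read-out basis: percent inhibition; Measured by: fluorescence polarization of the labelled Tn7 tracer.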
DDE Tn6 FP inh – inhibitors of Tn6 peptide binding to fibrin DD(E), primary screen, biochemical, fluorescence polarization, human fibrin, Tn6 probe; Fibrin DD(E) TRITC-Tn6 fluorescence polarization displacement; inhibition, % at 8.3 µM; 0.21% of 370,000 active; AID 720509, 2013;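 active = inhibition above a per-campaign cutoff: mean of compounds within control limits plus 3 SD, cut at about 15% in these data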;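 also: 0% = median of all compound wells on the plate and 100% = blocking peptide control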
TCR CD3 inh – inhibitors of human TCR-CD3 interaction, primary screen, biochemical, fluorescence, TAMRA-labeled TCR probe; T-cell receptor (TCR); inhibition, % at 9.4 µM; 0.37% of 360,000 active; in the data active = inhibition above about 19%;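 also: recombinant mutant TCR 2C K166C tagged with TAMRA read by polarization; 0% = receptor in buffer alone and 100% = receptor with positive control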
HTRA1 inh – HTRA1 serine protease inhibitors, primary screen, biochemical, fluorescence polarization, HTS; recombinant HTRA1, FP-rhodamine activity-based probe; Q92743; inhibition, % at 5.96 µM; 0.5% of 340,000 active; in the data active = inhibition above about 36%;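 also: 0% = enzyme with DMSO and 100% = wells lacking enzyme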
SIAE inh – human SIAE inhibitors, primary screen, biochemical, fluorescence polarization, FP-Rh probe, 1536-well HTS | Sialate O-acetylesterase (Homo sapiens), Q9HAT2 | SIAE FP-Rh probe binding | inhibition, % at 9.66 µM | 0.69% of 370,000 active;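 active = inhibition above a cutoff: mean of compounds within the control limits plus 3 SD of those, cut at about 17% in these data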;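 also: 0% = plate median of compound wells and 100% = probe without SIAE protein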
mABHD4 FP – ABHD4 inhibitors, primary screen, biochemical, fluorescence polarization, mouse; (Lyso)-N-acylphosphatidylethanolamine lipase (Mus musculus), Q8VD66; AID 720543, 2013; inhibition, % at 8.92 µM; purified mABHD4, FP-Rh probe fluorescence polarization; 0.54% of 370,000 active;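 active = inhibition exceeding the mean over every tested compound plus 3 SD, cut at about 30% in these data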;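 also: 0% = plate median of compound wells and 100% = S159A mutant with DMSO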
Target sequence (Q8VD66 whole entry, looked up): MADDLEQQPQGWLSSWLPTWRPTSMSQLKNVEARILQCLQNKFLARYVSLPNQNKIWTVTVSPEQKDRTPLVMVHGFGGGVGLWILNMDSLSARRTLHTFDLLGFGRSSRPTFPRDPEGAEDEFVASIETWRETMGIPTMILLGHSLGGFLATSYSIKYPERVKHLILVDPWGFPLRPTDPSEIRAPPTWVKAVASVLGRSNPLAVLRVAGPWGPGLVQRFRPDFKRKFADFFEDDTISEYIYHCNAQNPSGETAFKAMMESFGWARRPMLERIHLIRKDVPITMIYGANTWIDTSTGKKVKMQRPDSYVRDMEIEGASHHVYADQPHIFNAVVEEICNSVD
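assay system = mABHD4 protein | compound dosing = single nominal dose of 8.92 µM, 0.89% DMSO final | read-out basis = percent inhibition of probe binding, normalized to plate controls | schedule = Enzyme–compound pre-incubation 45 min, then probe 60 min, both 25 °C | detection = fluorescence polarization, excitation 525 nm, emission 598 nm, BODIPY TMR filters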
ABHD4 confirm – ABHD4 inhibitors, retest, confirmation, biochemical, fluorescence polarization, mouse; purified mABHD4, FP-Rh probe fluorescence polarization; inhibition, % at 8.92 µM; 55% of 1,800 active; shares compounds with mABHD4 FP; AID 720658, 2013;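 active = mean inhibition across replicates above the hit cutoff set in the primary screen, cut at about 30% in these data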;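 also: 0% = wild-type ABHD4 with DMSO and 100% = catalytically dead S159A mutant with DMSO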
An asterisk follows results filed as active; . = not tested or not shown. Sampled rows, rich in hits. Any-hit rate of the full collection: about 1.8%.

SMILES | Tn7 DDE FP | DDE Tn6 FP inh | TCR CD3 inh | HTRA1 inh | SIAE inh | mABHD4 FP | ABHD4 confirm
CCC1=Nc2cc(C(=O)N3CCCCC3)ccc2Sc2ccc(C)cc21 | 0 | -9 | 7 | -34 | 12 | 16 | .
COc1ccc(C(=O)OCCN(C)C2CN(Cc3cn(Cc4cccc(F)c4)nn3)S(=O)(=O)C2)cc1OC (configuration not stated) | 1 | 6 | . | . | 5 | 1 | .
Cc1ccccc1NC(=O)Cc1nc(COC(=O)c2cccc([N+](=O)[O-])c2)cs1 | -5 | 12 | 8 | -7 | 6 | 54* | 42*
CN1c2ccccc2Sc2cc(N)ccc21 | 12 | -1 | 1 | 23 | 9 | 37* | 63*
COC(=O)[C@]12C[C@H](CC(=O)N3CCN(C(=O)C4CC4)CC3)C(=O)N(CCc3ccc(OC)c(OC)c3)C1=C[C@H](C(C)(C)C)O[C@@H]2C | -4 | 3 | . | . | -5 | 5 | .
COc1ccc(CNCc2cc3c(cc2[N+](=O)[O-])OCO3)cc1 | 0 | -6 | 10 | 11 | 11 | 33* | 6
Cc1ccccc1-n1c(SCC(=O)N(C)C2CCS(=O)(=O)C2)nnc1-c1ccncc1 (configuration not stated) | 0 | 9 | -4 | -1 | 3 | 3 | .
CC1=NN(Cc2ccccc2)C(=O)C1C(c1ccncc1)C(C#N)C#N (configuration not stated) | 0 | -4 | 3 | 1 | 10 | 4 | .
COc1ccc(N=C2NC(=O)/C(=C/c3ccco3)S2)cc1 | -4 | -8 | 5 | 14 | 14 | 33* | -10
Cc1cc(C)cc(C(=O)OCCN(C)C2CN(Cc3cn(Cc4ccccc4F)nn3)S(=O)(=O)C2)c1 (configuration not stated) | -2 | -4 | . | . | -5 | 2 | .
CCC(C)NC(=O)C1CCN(S(=O)(=O)c2ccc3[nH]c(=O)oc3c2)CC1 (configuration not stated) | 3 | -2 | . | . | 3 | 7 | .
CCC(C)COC(c1ccccc1)(c1ccccc1)C(Oc1nc(C)cc(C)n1)C(=O)O (configuration not stated) | 6 | 0 | 2 | -3 | -1 | 31* | 35*
CC(=O)Nc1sc2c(c1-c1nc3ccccc3s1)CCN(C(C)C)CC2 | 7 | 3 | . | . | 4 | 15 | .
CCCCNc1c(-c2ccc(SC3CCCCC3)cc2)nc2ccccn12 | 3 | -8 | 0 | -17 | 17 | 44* | 14
COc1ccccc1/C=C/C(=O)Nc1cccnc1Cl | 10 | 3 | 0 | -2 | -6 | 5 | .
O=C(NCCO)c1cc2ccccc2cc1O | -7 | 2 | 2 | 5 | 5 | 4 | .
COC(=O)C1=C(O)/C(=C\c2ccc(CNS(=O)(=O)c3ccccc3)o2)N=C1C | 6 | 5 | 17 | 8 | 15 | 32* | 15
CC(C)(C)/C(O)=C/c1nc2cc(Cl)ccc2oc1=O | -7 | -1 | -5 | 18 | -1 | 32* | 3
CCNc1sc(C(=O)c2cccs2)c(N)c1-c1nc2ccccc2s1 | -5 | -4 | 2 | 28 | 8 | 33* | 19
C=CCOC(=O)N1CCC(NS(=O)(=O)c2ccc3c(c2)CCN3C(C)=O)CC1 | -1 | -4 | . | . | 1 | -6 | .
O=C(N[C@H]1C[C@@H]2O[C@H](CO)CC[C@@H]2O[C@@H]1CCc1ccc(-c2cccnc2)cc1)c1cccc(F)c1 | 6 | -6 | . | . | -4 | 2 | .
CCC(=O)NC1=C(Cl)C(=O)C(NC(=O)CC)=C(Cl)C1=O | -5 | -6 | -3 | 7 | 7 | 34* | 40*
COc1ccc(CCNC(=O)c2ccccc2NS(=O)(=O)c2cc(C(=O)O)ccc2OC)cc1 | 7 | -1 | -5 | -4 | -14 | 33* | 24
COc1cc(Nc2ccc(C(=O)O)cc2[N+](=O)[O-])cc(OC)c1 | -3 | 9 | -4 | -6 | -6 | 36* | 57*
C(=C\c1ccccc1)/CN1CCN(C(c2ccccc2)c2ccccc2)CC1 | -5 | -2 | 0 | -6 | 2 | 95* | 4
SMILES | Tn7 DDE FP | DDE Tn6 FP inh | TCR CD3 inh | HTRA1 inh | SIAE inh | mABHD4 FP | ABHD4 confirm
CN(Cc1cn(CC2CCCCC2)nn1)S(=O)(=O)c1ccccc1Br | -1 | 0 | . | . | -1 | 6 | .
Nc1cc(N)cc(C(=O)c2ccccc2)c1 | -1 | 0 | -2 | . | 7 | 44* | 12
CCN(CC)CCCNC(=O)CSc1nc2cccnc2n1C | -2 | -3 | . | . | 1 | 0 | .
Fc1ccc(C(c2ccc(F)cc2)N2CCN(C/C=C/c3ccccc3)CC2)cc1 | 6 | 4 | 6 | -17 | 0 | 12 | .
O=C(O)c1cc(N/N=C/C=C/c2ccccc2[N+](=O)[O-])ccc1Cl | -9 | -10 | 1 | 10 | 4 | 30* | 36*
CC1CC(C)C(=O)C(C(CC2CC(=O)NC(=O)C2)OC(=O)CC(=O)c2ccccc2)C1 (configuration not stated) | 6 | 12 | 1 | 2 | 0 | 60* | 15
COc1ccc(Cn2c(NC(=O)c3ccccc3)nc(Cc3ccccc3)c2Cc2ccccc2)c(OC)c1 | 6 | -4 | . | . | -5 | 7 | .
COc1cccc2sc(NN)nc12 | 2 | -4 | -2 | 28 | 0 | 92* | 44*
O=C1N2Cc3ccccc3C2CS(=O)(=O)N1Cc1ccccc1 (configuration not stated) | -1 | 2 | . | . | -1 | -2 | .
COc1ccc(CN2CN3Cc4ccc(C)cc4C3CS2(=O)=O)cc1 (configuration not stated) | -16 | 0 | . | . | -3 | -4 | .
COC(=O)C1CN(Cc2ccc(F)cc2)CCS(=O)(=O)N1Cc1cn(Cc2ccc(Cl)cc2)nn1 (configuration not stated) | 5 | 3 | . | . | 0 | -4 | .
CCOc1cc([N+](=O)[O-])cc(/C=C2/NC(=O)N(Cc3ccccc3F)C2=O)c1O | 5 | 2 | -3 | 27 | -6 | 31* | 54*
CCOC(=O)NC1(NCC(C)C)Oc2ccccc2O1 | -4 | -3 | 5 | 17 | 8 | 33* | 3
O=C(Nc1ccc(Br)cc1)OCCN1CCCC12CCC(c1ccccc1)CC2 (configuration not stated) | -4 | 7 | . | . | -4 | 7 | .
Fc1ccc(-[n+]2nc(Nc3ccccc3)sc2-c2c(Cl)cccc2Cl)cc1 | -3 | -7 | -2 | 6 | -7 | 7 | .
